Measured values published in ChEMBL document CHEMBL1667760, “Synthesis and biological evaluation of 3,5-diaryl isoxazoline/isoxazole linked 2,3-dihydroquinazolinone hybrids as anticancer agents” (2011).
Active and inactive are the calls of the source. No cut-off for these calls is given here.

Columns and labels:
HCT-116 = assay: Cytotoxicity against human HCT116 cells after 48 hrs by sulforhodamine B assay; type: functional; details: HCT-116, 48 h
In short: (§1)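 Run by the NCI 60-cell-line screen. A one-dose pre-test was done first, followed by the main test over a 5-log dose range (10^-4 to 10^-8 M). Results are reported as log molar GI50 (50% net growth inhibition), TGI (total growth inhibition) and LC50 (50% net cell death), with mean-graph midpoints across all lines.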

OVCAR-5 = assay: Cytotoxicity against human OVCAR5 cells after 48 hrs by sulforhodamine B assay; type: functional; details: OVCAR-5, 48 h; in short: as §1
MCF7 [1] = assay: Induction of apoptosis in human MCF7 cells assessed as nuclear fragmentation at 5 uM after 48 hrs by DAPI staining; type: functional, cell-based
In short: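 MCF-7 cells grown on glass coverslips and incubated 48 h with or without compound. Fixed in 3% paraformaldehyde/0.02% glutaraldehyde in PBS, stained with DAPI, and nuclear morphology examined by fluorescence microscopy.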

SNB-19 = assay: Cytotoxicity against human SNB19 cells after 48 hrs by sulforhodamine B assay; type: functional; details: SNB-19, 48 h
In short: (§2)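 NCI 60-cell-line panel screen of human tumor lines: a one-dose pre-test, then the main test over a 5-log range (10^-4–10^-8 M). GI50, TGI and LC50 are reported as log molar concentrations for 50% net growth inhibition, total growth inhibition and 50% net cell death. Mean graph midpoints are also calculated.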

SF-268 = assay: Cytotoxicity against human SF268 cells after 48 hrs by sulforhodamine B assay; type: functional; details: SF-268, 48 h; in short: as §1
HL-60(TB) = assay: Cytotoxicity against human HL-60(TB) cells after 48 hrs by sulforhodamine B assay; type: functional; details: HL-60, 48 h
In short: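 Run by the NCI 60 human tumour cell line screen. A one-dose pre-test across sixty lines came first. The main test then used a 5-log dose range (10^-4–10^-8 M). Values derived per cell line were GI50 (log molar concentration for 50% net growth inhibition), TGI (total growth inhibition) and LC50 (50% net cell death).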

MCF7 [2] = assay: Reduction of cyclin B expression in human MCF7 cells at 5 uM after 24 hrs by Western blotting; type: functional, cell-based
In short: (§3)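 MCF-7 cells, kept in DMEM with 10% fetal calf serum at 37 °C under 5% CO2, treated 24 h. Lysis in ice-cold RIPA with protease inhibitors; Bradford quantitation; 30 µg protein per lane on 12% SDS-PAGE, then PVDF. Primary antibodies (1:500) at 4 °C overnight; HRP secondary (1:2000); chemiluminescence detection; β-actin loading control.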

LOX IMVI = assay: Cytotoxicity against human LOXIMVI cells after 48 hrs by sulforhodamine B assay; type: functional; in short: as §1
IGROV-1 = assay: Cytotoxicity against human IGROV1 cells after 48 hrs by sulforhodamine B assay; type: functional; details: IGROV-1, 48 h; in short: as §1
PC-3 = assay: Cytotoxicity against human PC3 cells after 48 hrs by sulforhodamine B assay; type: functional; details: PC-3, 48 h
In short: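 Cells were grown in RPMI 1640 with 10% FBS and 2 mM L-glutamine, plated at densities set by doubling time, and pre-incubated 24 h at 37 °C, 5% CO2. Drugs were tested at 0.1, 1, 10 and 100 µM in triplicate wells for 48 h continuous exposure. Cells were fixed with 10% TCA (final) and stained with 0.4% SRB. A540 was read against a 690 nm reference, and percent growth was calculated relative to control. Experiments were repeated three times.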

OVCAR-8 = assay: Cytotoxicity against human OVCAR8 cells after 48 hrs by sulforhodamine B assay; type: functional; details: OVCAR-8, 48 h; in short: as §1
SK-MEL-5 = assay: Cytotoxicity against human SK-MEL-5 cells after 48 hrs by sulforhodamine B assay; type: functional; details: SK-MEL-5, 48 h; in short: as §1
SNB-75 = assay: Cytotoxicity against human SNB75 cells after 48 hrs by sulforhodamine B assay; type: functional; details: SNB-75, 48 h; in short: as §2
K562 = assay: Cytotoxicity against human K562 cells after 48 hrs by sulforhodamine B assay; type: functional; details: K562, 48 h; in short: as §1
HCT-15 = assay: Cytotoxicity against human HCT15 cells after 48 hrs by sulforhodamine B assay; type: functional; details: HCT-15, 48 h; in short: as §1
NCI-H522 = assay: Cytotoxicity against human NCI-H522 cells after 48 hrs by sulforhodamine B assay; type: functional; details: NCI-H522, 48 h; in short: as §1
COLO 205 = assay: Cytotoxicity against human COLO205 cells after 48 hrs by sulforhodamine B assay; type: functional; details: COLO 205, 48 h; in short: as §1
SK-MEL-2 = assay: Cytotoxicity against human SK-MEL-2 cells after 48 hrs by sulforhodamine B assay; type: functional; details: SK-MEL-2, 48 h; in short: as §1
NCI-H226 = assay: Cytotoxicity against human NCI-H226 cells after 48 hrs by sulforhodamine B assay; type: functional; details: NCI-H226, 48 h; in short: as §1
[3] = Cytotoxicity against human Hs 578T cells after 48 hrs by sulforhodamine B assay; type: functional; in short: as §1
U-251 = assay: Cytotoxicity against human U251 cells after 48 hrs by sulforhodamine B assay; type: functional; details: U-251, 48 h; in short: as §2
MDA-MB-231 = assay: Cytotoxicity against human MDA-MB-231 cells after 48 hrs by sulforhodamine B assay; type: functional; details: MDA-MB-231, 48 h; in short: as §1
UO-31 = assay: Cytotoxicity against human UO31 cells after 48 hrs by sulforhodamine B assay; type: functional; details: UO-31, 48 h; in short: as §2
MCF7 [4] = assay: Reduction of cyclin A expression in human MCF7 cells at 5 uM after 24 hrs by Western blotting; type: functional, cell-based; in short: as §3
ACHN = assay: Cytotoxicity against human ACHN cells after 48 hrs by sulforhodamine B assay; type: functional; in short: as §1
[5] = read-out: pLC50 (the source's name) (converted)

COc1cc(C2NC(=O)c3ccccc3N2)ccc1OCCCCCOc1c(OC)cc(C2=NOC(c3cc(OC)c(OC)c(OC)c3)C2)cc1OC (centres undefined)
GI50 (HCT-116): 0.708 µM
CC50 (HCT-116; [5]): > 100 µM
TGI (HCT-116; read-out: pTGI (converted)): 40.7 µM
GI50 (OVCAR-5): 36.3 µM
CC50 (OVCAR-5; [5]): > 100 µM
TGI (OVCAR-5; read-out: pTGI): > 100 µM
inhibition (MCF7 [1]): Active
GI50 (SNB-19): 16.6 µM
CC50 (SNB-19; [5]): > 100 µM
TGI (SNB-19; read-out: pTGI): > 100 µM
GI50 (SF-268): 21.4 µM
CC50 (SF-268; [5]): > 100 µM
TGI (SF-268; read-out: pTGI): > 100 µM
GI50 (HL-60(TB)): 11.2 µM
CC50 (HL-60(TB); [5]): > 100 µM
TGI (HL-60(TB); read-out: pTGI): > 100 µM
Activity (MCF7 [2]): Active
GI50 (LOX IMVI): 14.1 µM
CC50 (LOX IMVI; [5]): > 100 µM
TGI (LOX IMVI; read-out: pTGI): > 100 µM
GI50 (IGROV-1): 1.12 µM
CC50 (IGROV-1; [5]): > 100 µM
TGI (IGROV-1; read-out: pTGI (converted)): 50.1 µM
LC50 (PC-3): > 100 µM
GI50 (PC-3; read-out: pGI50 (converted)): 28.8 µM
TGI (PC-3; read-out: pTGI): > 100 µM
LC50 (OVCAR-8): > 100 µM
GI50 (OVCAR-8; read-out: pGI50 (converted)): 24.5 µM
TGI (OVCAR-8; read-out: pTGI): > 100 µM
GI50 (SK-MEL-5): 0.112 µM
CC50 (SK-MEL-5; [5]): 0.933 µM
TGI (SK-MEL-5; read-out: pTGI (converted)): 0.324 µM
GI50 (SNB-75): 11.2 µM
CC50 (SNB-75; [5]): > 100 µM
TGI (SNB-75; read-out: pTGI): > 100 µM
GI50 (K562): 0.501 µM
CC50 (K562; [5]): > 100 µM
TGI (K562; read-out: pTGI): > 100 µM
GI50 (HCT-15): 0.708 µM
CC50 (HCT-15; [5]): > 100 µM
TGI (HCT-15; read-out: pTGI): > 100 µM
GI50 (NCI-H522): 10.7 µM
CC50 (NCI-H522; [5]): 93.3 µM
TGI (NCI-H522; read-out: pTGI (converted)): 31.6 µM
GI50 (COLO 205): 34.7 µM
CC50 (COLO 205; [5]): > 100 µM
TGI (COLO 205; read-out: pTGI): > 100 µM
GI50 (SK-MEL-2): 35.5 µM
CC50 (SK-MEL-2; [5]): > 100 µM
TGI (SK-MEL-2; read-out: pTGI): > 100 µM
GI50 (NCI-H226): 3.39 µM
CC50 (NCI-H226; [5]): > 100 µM
TGI (NCI-H226; read-out: pTGI): > 100 µM
GI50 [3]: 16.6 µM
CC50 [3, 5]: > 100 µM
TGI ([3]; read-out: pTGI): > 100 µM
GI50 (U-251): 15.1 µM
CC50 (U-251; [5]): > 100 µM
TGI (U-251; read-out: pTGI): > 100 µM
GI50 (MDA-MB-231): 14.8 µM
CC50 (MDA-MB-231; [5]): > 100 µM
TGI (MDA-MB-231; read-out: pTGI): > 100 µM
GI50 (UO-31): 10.7 µM
CC50 (UO-31; [5]): > 100 µM
TGI (UO-31; read-out: pTGI): > 100 µM
Activity (MCF7 [4]): Active
GI50 (ACHN): 0.324 µM
CC50 (ACHN; [5]): > 100 µM
TGI (ACHN; read-out: pTGI): > 100 µM
